24 molecules from ChEMBL document CHEMBL1137362, “Synthesis and radioligand binding studies of methoxylated 1,2,3,4-tetrahydroisoquinolinium derivatives as ligands of the apamin-sensitive Ca2+-activated K+ channels” (J Med Chem, 2006) can be followed below.

The Inhibition is the change of the read-out against control, counted positive when it falls. High values mean a strong effect, low ones a weak effect. As usually defined, the Ki is a measure of affinity in units of concentration, obtained from inhibition or displacement. As usually defined, the IC50 is the concentration needed to halve the response being measured. The low end stands for greater potency in that assay, the high end for weaker potency in that assay.

The target in experiment [1] is Small conductance calcium-activated potassium channel (Rattus norvegicus) (UniProt P70604+P70606+P70605). Kind of experiment: Displacement of [125I]apamin from Wistar rat cortical apamin-sensitive site at 10 uM. Format: protein assay. In outline: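 Single-concentration screen at 10 µM: rat cortical synaptosomes (0.2 mg protein/mL) with 10 pM 125I-apamin, 1 h at 0 °C, Tris-HCl pH 7.5 buffer with 5.4 mM KCl and 0.1% BSA. Percent of specific radioligand binding displaced is reported; nonspecific binding defined with 0.1 µM apamin; filtration and scintillation counting; n = 3.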
(In general: Displacement assays read how much labelled ligand stays bound in the presence of the test substance.)

Experiment [2] is filed under the species Rattus norvegicus. As to the kind of experiment: Blockade of apamin-sensitive AHP in Wistar rat dopaminergic neurons by electrophysiology assay at 100 uM. The experiment is classed as functional, organism-based. Conditions: neuron. The essentials: (§1)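 Intracellular bridge-balance recording of the apamin-sensitive AHP in dopaminergic neurons; drugs dissolved in water. IC50 obtained by fitting E = Emax/[1 + (IC50/x)h]; percent AHP block reported at 100 µM; means ± SEM, n = 3.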

Experiment [3] deals with Small conductance calcium-activated potassium channel (Rattus norvegicus, UniProt P70604+P70606+P70605). As to the kind of experiment: Displacement of [125I]apamin from Wistar rat cortical apamin-sensitive site. The experiment is classed as protein assay.
Experiment [4] is filed under the species Rattus norvegicus. Kind of experiment: Blockade of apamin-sensitive AHP in Wistar rat dopaminergic neurons by electrophysiology assay. Format: functional, organism-based. Conditions: Neuron. The essentials: as §1

For `COc1ccc(CCC2c3cc(OC)c(OC)cc3CCN2C)cc1OC` (stereo unspecified), the Activity in experiment [1] was 11%.

Regarding `C[N+]1(C)CCc2ccccc2C1Cc1ccc2ccccc2c1` (stereo unspecified), in experiment [1], the Activity came to 1%. With `CCCC1c2cc(OC)c(OC)cc2CCN1C` (stereo unspecified), the Activity in experiment [1] stood at 0%. Same read-out and setting: the result for `COc1ccc(CC2c3c(ccc(OC)c3OC)CCN2C)cc1OC` (stereo unspecified) reads 3%. The same measure, in the same setting: the result for `COc1ccc2c(c1OC)C(Cc1ccc3ccccc3c1)N(C)CC2` (stereo unspecified) reads 0%. For the molecule `COc1ccc(CC2c3c(cc(OC)c(OC)c3OC)CCN2C)cc1OC` (stereo unspecified), the Activity in experiment [1] was found to be 27%. The molecule further had an Inhibition in the experiment listed under Rattus norvegicus [2] of 51.9%. Regarding `COc1ccc2c(c1OC)C(=O)O[C@@H]2[C@H]1c2c(cc3c(c2OC)OCO3)CC[N+]1(C)C.[I-]`, in experiment [3], the inhibitory constant (Ki) amounted to 3.6 µM. The molecule `COc1ccc(C[C@H]2c3cc(OC)c(OC)cc3CC[N+]2(C)C)cc1OC.[I-]` [LAUDANOSINE METHIODIDE] gave an IC50 in the experiment listed under Rattus norvegicus [4] of 15 µM. Also, the inhibitory constant (Ki) in experiment [3] was found to be 1.3 µM. As to `COc1cc2c(cc1OC)C(CC(C)C)N(C)CC2` (stereo unspecified), the Activity in experiment [1] was 0%. For the molecule `COc1cc2c(c(OC)c1)C(Cc1ccc3ccccc3c1)[N+](C)(C)CC2` (stereo unspecified), the Activity in experiment [1] amounted to 2%.

Consider `COc1cc2c(c(OC)c1OC)C(Cc1ccc3ccccc3c1)[N+](C)(C)CC2.[I-]` (stereo unspecified), for which, in experiment [1], the Activity is 53%. In addition, in experiment [3], the Ki is 2.2 µM. For the molecule `COc1ccc(CCC2c3cc(OC)c(OC)cc3CC[N+]2(C)C)cc1OC.[I-]` (stereo unspecified), the Activity in experiment [1] amounted to 32%. For the same molecule, in experiment [3], the inhibitory constant (Ki) was 5.4 µM. `COc1ccc(CC2c3c(cc(OC)c(OC)c3OC)CC[N+]2(C)C)cc1OC.[I-]` (stereo unspecified): in experiment [1], the Activity stood at 72%. The molecule further came in with an IC50 in the experiment listed under Rattus norvegicus [4] of 9 µM. Further, the inhibitory constant (Ki) in experiment [3] came to 0.73 µM.

With `COc1cc2c(c(OC)c1OC)C(Cc1ccc3ccccc3c1)N(C)CC2` (stereo unspecified), the Activity in experiment [1] was 0%.

As to `COc1ccc(CC2c3c(ccc(OC)c3OC)CC[N+]2(C)C)cc1OC` (stereo unspecified), the Activity in experiment [1] stood at 24%.

Take `CCCC1c2cc(OC)c(OC)cc2CC[N+]1(C)C` (stereo unspecified): the Activity in experiment [1] was 6%. Turning to `COc1cc2c(c(OC)c1)C(Cc1ccc(OC)c(OC)c1)N(C)CC2` (stereo unspecified), the Activity in experiment [1] is 0%. Still for that read-out and setting: the result for `COc1cc2c(cc1OC)C(CC(C)C)[N+](C)(C)CC2` (stereo unspecified) reads 0%; that for `CN1CCc2ccccc2C1Cc1ccc2ccccc2c1` (stereo unspecified), 0%. Same read-out and setting: the result for `COc1cc2c(c(OC)c1)C(Cc1ccc(OC)c(OC)c1)[N+](C)(C)CC2` (stereo unspecified) reads 20%; that for `COc1cc2c(cc1OC)C(Cc1ccc3ccccc3c1)N(C)CC2` (stereo unspecified), 6%. As for `COc1cc2c(cc1OC)C(Cc1ccc3ccccc3c1)[N+](C)(C)CC2.[I-]` (stereo unspecified), the Activity in experiment [1] came to 70%. Also, the inhibition constant Ki in experiment [3] was found to be 0.91 µM. As to `COc1ccc2c(c1OC)C(Cc1ccc3ccccc3c1)[N+](C)(C)CC2` (stereo unspecified), the Activity in experiment [1] was 18%.

For `COc1cc2c(c(OC)c1)C(Cc1ccc3ccccc3c1)N(C)CC2` (stereo unspecified), in experiment [1], the Activity worked out at 0%.
